# Screens deposited in PubChem by several laboratories.
# Fibroblast inh – blocks proliferation of human lung fibroblasts. LL 47 human lung fibroblast viability, ATP luminescence; stronger effect = lower value. viability, % at 10 µM. 1.1% of 85,000 active. AID 719;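 active means viability at or below 50% in the single dose screen; inactive means viability above 50%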;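 further: compound exposure lasted 72 h before the ATP readout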
#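 Test system: LL 47 human lung fibroblasts / Quantity: 1,150 cells in each well / Medium: IMEM growth medium with 15% fetal bovine serum / Incubation: 72 h compound exposure at 37 °C after overnight plating / Detection: CellTiter-Glo luminescence measuring cellular ATP / Read-out: % viability versus median cells-only luminescence / Benchmarks: cell-only wells, no compound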
# HCT116 bCat-KO – beta-catenin-lacking colon tumor cell growth suppression; 1.5% of 140,000 active; HCT116 beta-catenin knockout viability, CellTiter-Glo, 60 h; stronger effect = lower value; AID 818; viability, % at 10 µM;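 active means viability at or under a set limit, the compound median less 4 SD, cut at about 6% in these data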
# H69AR growth 86K – growth inhibitors of human H69AR lung tumor cells. 6% of 85,000 active. H69AR lung tumor viability, ATP luminescence, 72 h; stronger effect = lower value. viability, % at 10 µM;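 active means viability at or below 40%; inactive means viability above 40%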;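 further: multidrug resistant small cell line overexpressing MRP-1 efflux transporter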
# HUVEC prolif 384 – inhibitors of human endothelial cell proliferation | HUVEC proliferation, CellTiter-Glo luminescence, 72 h; stronger effect = lower value | 1.1% of 86,000 active | viability, % at 10 µM (by protocol);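 active means viability at or below 30%; inactive means viability above 30%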
# HCT116 PTEN-null – suppresses growth of cells with PTEN deletion; HCT116 PTEN-null viability, CellTiter-Glo, 60 h; stronger effect = lower value; viability, % at 10 µM; 1.2% of 140,000 active; AID 827;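 active means viability at or below a set limit, 4 SD under the median of all tested compounds, cut at about 3.7% in these data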;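 further: PTEN knockout HCT116 line with beta catenin targeted HCT116 as companion control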
# Pyk2 oligo antag – blocks oligomerization of human Pyk2 in cells. z-score (the deposit names both 25 µM and 10 µM). Q14289. 0.83% of 99,000 active. Q293 cells, Pyk2 FERM NanoBiT luminescence; stronger effect = lower value;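 active means Z-score of -3 or lower, scaled per plate to the spread of control and sample wells; inactive means z-score above -3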;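 further: negative z-score means lost luminescence so less FERM oligomerization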
# Target sequence (Q14289 whole entry, looked up): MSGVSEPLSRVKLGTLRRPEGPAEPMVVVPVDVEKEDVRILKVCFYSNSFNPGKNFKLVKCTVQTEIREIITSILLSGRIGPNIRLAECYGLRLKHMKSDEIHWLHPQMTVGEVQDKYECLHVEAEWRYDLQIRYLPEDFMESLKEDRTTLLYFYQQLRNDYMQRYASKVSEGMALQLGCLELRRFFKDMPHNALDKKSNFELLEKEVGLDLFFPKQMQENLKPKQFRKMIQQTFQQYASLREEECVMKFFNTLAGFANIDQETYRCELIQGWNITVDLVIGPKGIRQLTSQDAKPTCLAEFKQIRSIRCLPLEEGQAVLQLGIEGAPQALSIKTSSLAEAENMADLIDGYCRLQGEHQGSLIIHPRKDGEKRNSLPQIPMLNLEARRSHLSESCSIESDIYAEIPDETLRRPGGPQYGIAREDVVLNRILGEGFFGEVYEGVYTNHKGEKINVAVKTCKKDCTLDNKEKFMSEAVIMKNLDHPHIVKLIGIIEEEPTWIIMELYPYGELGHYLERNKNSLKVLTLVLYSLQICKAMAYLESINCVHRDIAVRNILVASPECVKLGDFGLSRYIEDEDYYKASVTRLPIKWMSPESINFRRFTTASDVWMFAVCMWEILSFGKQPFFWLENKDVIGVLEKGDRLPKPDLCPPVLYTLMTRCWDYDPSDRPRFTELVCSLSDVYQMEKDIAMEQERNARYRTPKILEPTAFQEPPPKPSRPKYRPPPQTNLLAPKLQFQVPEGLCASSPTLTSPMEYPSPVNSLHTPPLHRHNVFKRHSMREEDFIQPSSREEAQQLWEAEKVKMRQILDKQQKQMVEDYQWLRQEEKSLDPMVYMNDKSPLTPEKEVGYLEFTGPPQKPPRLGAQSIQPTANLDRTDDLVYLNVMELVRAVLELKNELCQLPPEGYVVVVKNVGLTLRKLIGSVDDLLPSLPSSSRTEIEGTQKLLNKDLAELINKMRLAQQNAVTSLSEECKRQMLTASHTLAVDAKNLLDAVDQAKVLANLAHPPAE
# Numbers stand for hits; i = inactive; nt = no result shown. The entries come from a sample that favours hits as a whole.
SMILES,Fibroblast inh,HCT116 bCat-KO,H69AR growth 86K,HUVEC prolif 384,HCT116 PTEN-null,Pyk2 oligo antag
Cc1ccc(OCc2nnc(SCc3nc4ccccc4[nH]3)n2Cc2ccco2)cc1,i,i,i,i,i,i
COC(=O)c1ccc(Cl)c(-c2ccc(/C=N/NC(=O)Nc3ccccc3)o2)c1,nt,i,nt,nt,i,-3.17
CCCC(=O)Nc1ccc2oc(-c3ccncc3)nc2c1,i,i,i,i,i,i
O=C(Nc1ccc(Oc2ccccc2)cc1)C1CCN(c2c3c(nc4ncnn24)CCC3)CC1,i,i,i,i,i,-3.3
O=S(=O)(NCCc1cn2ccccc2n1)c1ccc2c(c1)CCCC2,nt,i,nt,nt,i,nt
CSc1nc2ccc(S(=O)(=O)N3CCCCC3)cc2s1,i,i,i,i,i,i
COc1cc(NC(=O)CN2C(=O)NC(c3ccccc3)(c3ccccc3)C2=O)c(C)cc1[N+](=O)[O-],nt,i,nt,nt,i,nt
CC1CCCCN1S(=O)(=O)c1ccc(S(=O)(=O)N2CCN(c3ccc(F)cc3)CC2)cc1 (stereo unspecified),i,i,19,i,i,i
c1ccc(-c2nnc3sc(-c4cc5ccccc5o4)nn23)cc1,i,i,31.8,i,i,i
CCOc1ccc(CCNC(=O)COC(=O)c2nc3nc(C)cc(C)n3n2)cc1OCC,nt,i,nt,nt,i,i
O=C(CCN1C(=O)C2C3C=CC(C4CC34)C2C1=O)Oc1cccc2cccnc12 (stereo unspecified),nt,i,nt,nt,i,i
Cc1c(Cl)cccc1-c1ccc(/C=N/n2cnnc2)o1,i,i,i,26.6,i,i
CC(C)COc1cccc(C(=O)NC(=S)Nc2cccc(NC(=O)c3ccccc3Cl)c2)c1,nt,i,nt,nt,i,nt
COc1ccccc1NC(=O)C(=N\O)/C(C)=N/O,nt,i,nt,nt,i,nt
CCOC(=O)c1ccc(CNCc2ccc(C)cc2)cc1,nt,i,nt,nt,i,i
C(=N\n1cnnc1)/c1cccc(Oc2ccccc2)c1,i,i,i,i,i,i
CCOc1cc(/C=N/NC(=O)Cn2nc([N+](=O)[O-])cc2C)cc(Br)c1OCc1ccccc1C,5.9,1.5,0.6,3.6,2.1,i
c1coc(C2Nc3cccc4cccc(c34)N2)c1,i,i,6.7,i,i,nt
COc1cccc(/C=C/C(=O)OCC(=O)NCc2ccco2)c1,nt,i,nt,nt,i,nt
Cc1ccc(S(=O)(=O)CC#CCOC(=O)c2ccc([N+](=O)[O-])cc2)cc1,42.6,i,1.6,i,i,nt
COc1ccc2[nH]c(=O)c(CN(Cc3ccco3)Cc3nnnn3Cc3ccccc3)cc2c1,i,i,nt,i,i,i
COCCOc1cc(Nc2nnc(C(F)(F)F)s2)c(Cl)cc1Cl,i,i,13.2,i,i,i
CC(=O)N1CCN(c2ccccc2NC(=O)COc2ccc(Cl)cc2Cl)CC1,i,i,i,i,i,i
CC(OC(=O)c1snc(C(=O)NC2CCCCC2)c1N)C(=O)NC1CCCCC1 (stereo unspecified),i,i,22.6,i,i,i
Cc1ccc(NC(=O)c2cc(-c3ccc(C)o3)nc3ccccc23)cc1,i,i,32.2,i,i,i
SMILES,Fibroblast inh,HCT116 bCat-KO,H69AR growth 86K,HUVEC prolif 384,HCT116 PTEN-null,Pyk2 oligo antag
O=C1NC(c2ccc3c(c2)OCO3)Nc2ccccc21 (stereo unspecified),i,i,27.1,i,i,i
CCOC(=O)CN1C(=O)C(=O)c2cccc(C)c21,i,i,33.2,i,i,nt
Cc1cc(C)n(C(=O)CNc2ccc(C)c(C)c2)n1,i,0.9,i,i,1.4,i
CC(C)Oc1cccc(-c2cc(C(=O)N3CCN(S(C)(=O)=O)CC3)c3ccccc3n2)c1,i,i,24.1,i,i,i
Cc1cccc2cc3c(N)c(C(=O)N4CCc5ccccc54)sc3nc12,nt,i,nt,nt,i,nt
O=C(Nc1ccccc1)c1cc2ccccc2o1,i,i,i,i,i,i
COC(=O)c1cc(NC(=O)c2c(F)c(F)c(F)c(F)c2F)cc(C(=O)OC)c1,nt,i,nt,nt,i,nt
COc1ccc2c(c1)[nH]c(=O)c1sc3ccccc3c12,nt,5.1,nt,nt,i,i
Cc1cc(NC(=O)CSc2nc3ccccc3c(=O)n2Cc2ccc(F)cc2)no1,i,i,39.6,i,i,i
COc1ccc(NC(=O)CSc2ccc3c4c(cccc24)C(=O)c2ccccc2-3)cc1,nt,i,nt,nt,3.4,i
Cc1nn(-c2cc(N3CCCCC3)ccc2N)c(=O)c2ccccc12,nt,i,nt,nt,i,i
COc1cc(C2Nc3cccc4cccc(c34)N2)cc(OC)c1O,i,i,19,i,i,i
CCOC(=O)N1CCN(C(=O)c2ccccc2CCc2ccccc2)CC1,i,i,i,i,i,i
Cc1cc(NC(=O)CSc2nnc(-c3ccco3)n2Cc2ccco2)no1,i,i,i,i,i,i
CCOc1cc2[nH]c(=S)n(CCOC)c(=O)c2cc1OCC,i,i,i,i,i,i
CC1CCN(c2ccc(NC(=S)NC(=O)c3ccc(-c4cccc([N+](=O)[O-])c4)o3)cc2)CC1,i,i,24.7,i,i,i
O=c1c2c([nH]c3ccc(Br)cc13)CCCC2,i,nt,i,i,nt,i
Cc1ccc(NC(=O)CSc2nnc(Cn3c(=O)sc4ccccc43)n2C)cc1Cl,i,i,28.7,i,i,nt
O=C(OCC#CCSc1nnc(-c2ccc([N+](=O)[O-])cc2)o1)c1cccs1,i,i,36.6,i,i,i
CCOc1cc(CNc2ccc3c(c2)CCC3)ccc1OC,i,i,i,i,i,nt
COc1ccc(Nc2ccnc(Nc3ccc(OC)cc3)n2)cc1,nt,i,nt,nt,i,nt
Cc1cccc(-n2c(N)c(C(=O)NCCN3CCOCC3)c3nc4ccccc4nc32)c1,i,i,32.4,i,i,nt
CC(C)(C)c1[nH]nc2c1C(c1cccnc1)C(C#N)=C(N)O2 (stereo unspecified),nt,i,nt,nt,i,i
COc1ccc(S(=O)(=O)Nc2ccc(S(=O)(=O)N3CCCCC3)cc2)cc1C,i,i,i,i,i,-3.29
